Results reported in ChEMBL document CHEMBL3792306, “Antichagasic and trichomonacidal activity of 1-substituted 2-benzyl-5-nitroindazolin-3-ones and 3-alkoxy-2-benzyl-5-nitro-2H-indazoles” (Eur J Med Chem, 2016).

Legend:
[1] = Cytotoxicity against mouse L929 cells after 48 hrs by resazurin assay; assay type: cell-based; settings: read-out: LC50
Outline: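 L929 fibroblasts, 15×10^3 cells/well in MEM, attached 3 h. Exposed to compounds for 48 h at 37 °C, 5% CO2. Resazurin (2 mM solution in PBS) added for 3 h; fluorescence read at 535/590 nm to give % cytotoxicity. Triplicate wells, three independent runs. LC50 taken from concentration vs %C curves, mean ± SD.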

[2] = Selectivity index, ratio of LC50 for mouse L929 cells to IC50 for Trypanosoma cruzi CL-B5 lacZ epimastigotes […]; assay type: toxicity, cell-based; settings: read-out: Ratio LC50/IC50
Outline: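 SI = LC50 (L929, 48 h resazurin) / epimastigote IC50. […] CPRG (200 µM final, 0.9% Triton X-100, pH 7.4) added for 3 h at 37 °C, A595 read. Triplicates, n = 3; IC50 from %EGI curves.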

[3] = tested on: Trichomonas vaginalis; assay: Trichomonacidal activity against metronidazole-sensitive Trichomonas vaginalis JH31A#4 trophozoites after 24 hrs by resazurin dye based fluorescence assay; assay type: functional, organism-based; settings: JH31A#4, 24 h
Outline: (§1)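 Trophozoites in TYM with 10% FBS, 37 °C, 5% CO₂, seeded at 10⁵/mL in glass tubes. After 5 h, compounds added at 9.37–300 µM final (DMSO <0.2%). Viability read by resazurin fluorimetry after 24 h at 37 °C. Metronidazole 25 µM as reference. At least two runs in triplicate; IC50 with 95% limits by probit.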

[4] = tested on: Trypanosoma cruzi; assay: Antichagasic activity against Trypanosoma cruzi CL-B5 epimastigotes […] assessed as growth inhibition after 72 hrs by beta galactosidase reporter gene assay; assay type: functional, organism-based
Outline: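 Then CPRG (200 µM final, pH 7.4) in Triton X-100 added for 3 h at 37 °C, A595 read. Triplicates, three independent runs; IC50 from dose–response of %growth inhibition, mean ± SD.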

[5] = tested on: Trypanosoma cruzi; assay: Antichagasic activity against Trypanosoma cruzi CL-B5 intracellular amastigotes in mouse L929 cells assessed as growth inhibition after 7 days by beta galactosidase reporter gene assay; assay type: functional, organism-based; settings: CL-B5, L929, 168 h
Outline: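 L929 fibroblasts (10,000/well, MEM) infected overnight at 33 °C, 5% CO₂ with CL-B5 lacZ tissue-culture trypomastigotes (1:6 cell:parasite). Washed, then 7 days with compound in fresh MEM. CPRG (400 µM final, pH 7.4) in 3% Triton X-100 for 3 h at 37 °C, A595. Triplicates; IC50 from %amastigote growth inhibition curves, mean ± SD.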

[6] = Selectivity index, ratio of LC50 for mouse L929 cells to IC50 for Trypanosoma cruzi CL-B5 lacZ amastigotes in mouse L929 cells; assay type: toxicity, cell-based; settings: read-out: Ratio LC50/IC50
Outline: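 SI = LC50 (L929, 48 h resazurin) / amastigote IC50. Amastigotes: L929 cells (10,000/well, MEM) infected overnight at 33 °C with CL-B5 lacZ tissue-culture trypomastigotes (1:6 cell:parasite), washed, then exposed to compounds for 7 days. CPRG (400 µM final, 3% Triton X-100, pH 7.4) added for 3 h at 37 °C, A595 read. Triplicates; IC50 from %AGI curves. Assayed only when epimastigote SI warranted.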

[7] = Cytotoxicity against african green monkey Vero cells assessed as inhibition of cell growth at 300 uM after 24 hrs by resazurin dye based fluorescence assay; settings: chlorocebus sabaeus, read-out: Activity
[8] = Cytotoxicity against african green monkey Vero cells assessed as inhibition of cell growth after 24 hrs by resazurin dye based fluorescence assay; settings: chlorocebus sabaeus
Outline: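 Vero CCL-81 cells (50,000/well, RPMI with 10% FBS) attached 6 h at 37 °C, then 24 h with compound. Resazurin added for 3 h, fluorescence at ex 535/em 590 nm. Triplicates in two independent assays; CC50 and 95% confidence limits by probit analysis.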

[9] = Selectivity index, ratio of CC50 for african green monkey Vero cells to IC50 for metronidazole-sensitive Trichomonas vaginalis JH31A#4 trophozoites; assay type: functional
Outline: (§2)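 Selectivity index = Vero CC50 (24 h resazurin, probit) divided by trophozoite IC50 (24 h resazurin, probit) for the named T. vaginalis isolate.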

[10] = tested on: Trichomonas vaginalis; assay: Trichomonacidal activity against metronidazole-resistant Trichomonas vaginalis IR78 trophozoites after 24 hrs by resazurin dye based fluorescence assay; assay type: functional, organism-based; settings: IR78, 24 h; outline: as §1
[11] = Selectivity index, ratio of CC50 for african green monkey Vero cells to IC50 for metronidazole-resistant Trichomonas vaginalis IR78 trophozoites; assay type: functional; outline: as §2

Structure (SMILES)	CC50 at 48 h [1] [µM]	selectivity ratio [2]	IC50 [3] [µM]	IC50 [4] [µM]	IC50 [5] [µM]	selectivity ratio [6]	inhibition at 24 h, 300 µM [7] [%]	CC50 at 24 h [8] [µM]	Ratio CC50/IC50 [9]	IC50 [10] [µM]	Ratio CC50/IC50 [11]
CC(=O)OCCn1c2ccc([N+](=O)[O-])cc2c(=O)n1Cc1ccccc1	> 256	> 47.1	266	5.43	0.25	> 1024					
CCOCCCn1c2ccc([N+](=O)[O-])cc2c(=O)n1Cc1ccccc1	170	25.9	362	6.57	3.31	51.5					
C=CCn1c2ccc([N+](=O)[O-])cc2c(=O)n1Cc1ccccc1	192	45.9	359	4.19	1.58	122					
O=c1c2cc([N+](=O)[O-])ccc2n(CCCO)n1Cc1ccccc1	> 256	> 152	128	1.68	0.25	> 1024					
COc1c2cc([N+](=O)[O-])ccc2nn1C			18.5								
C#CCn1c2ccc([N+](=O)[O-])cc2c(=O)n1Cc1ccccc1	195	18.1	261	10.8	3.02	64.7					
O=C(O)CCCn1c2ccc([N+](=O)[O-])cc2c(=O)n1Cc1ccccc1	> 256			> 256							
O=c1c2cc([N+](=O)[O-])ccc2n(CCOc2c3cc([N+](=O)[O-])ccc3nn2Cc2ccccc2)n1Cc1ccccc1	> 256			> 256							
COC(=O)CCn1c2ccc([N+](=O)[O-])cc2c(=O)n1Cc1ccccc1	> 256	> 27.9	376	9.19	2.93	> 87.4					
O=[N+]([O-])c1ccc2nn(Cc3ccccc3)c(OCCBr)c2c1	> 256		64.8	> 256							
O=c1c2cc([N+](=O)[O-])ccc2n(CCCBr)n1Cc1ccccc1	25.2	8.69	80.2	2.9							
O=c1c2cc([N+](=O)[O-])ccc2n(CCBr)n1Cc1ccccc1	> 256	> 120	348	2.13	1.14	> 225					
Cc1ccc(S(=O)(=O)n2c3ccc([N+](=O)[O-])cc3c(=O)n2Cc2ccccc2)cc1	> 256	> 8.9	151	28.8							
COC(=O)CCOc1c2cc([N+](=O)[O-])ccc2nn1Cc1ccccc1	> 256		43	> 256			< 20	> 300	>7		
O=[N+]([O-])c1ccc2nn(Cc3ccccc3)c(OCCOc3c4cc([N+](=O)[O-])ccc4nn3Cc3ccccc3)c2c1	> 256			> 256							
COC(=O)Cn1c2ccc([N+](=O)[O-])cc2c(=O)n1Cc1ccccc1	129	4.92	535	26.2							
CCOC(=O)CCCOc1c2cc([N+](=O)[O-])ccc2nn1Cc1ccccc1	> 256	> 10.2	20.6	25.1	25.4	> 10.1					
NC(=O)CN1c2ccc([N+](=O)[O-])cc2C(=O)N(Cc2ccccc2)C1C(N)=O (stereo not drawn)	> 256			> 256							
CCOC(=O)n1c2ccc([N+](=O)[O-])cc2c(=O)n1Cc1ccccc1	122	2.49	419	49							

Structure (SMILES)	CC50 at 48 h [1] [µM]	selectivity ratio [2]	IC50 [3] [µM]	IC50 [4] [µM]	IC50 [5] [µM]	selectivity ratio [6]	inhibition at 24 h, 300 µM [7] [%]	CC50 at 24 h [8] [µM]	Ratio CC50/IC50 [9]	IC50 [10] [µM]	Ratio CC50/IC50 [11]
NC(=O)CCCn1c2ccc([N+](=O)[O-])cc2c(=O)n1Cc1ccccc1	> 256	> 8.26	104	31							
Cc1ncc([N+](=O)[O-])n1CCO [METRONIDAZOLE]			1.43					> 600	>100	5.78	>100
COC(=O)C1Nc2ccc([N+](=O)[O-])cc2C(=O)N1Cc1ccccc1 (stereo not drawn)	> 256	> 1.18		216							
COCCn1c2ccc([N+](=O)[O-])cc2c(=O)n1Cc1ccccc1	> 256	> 39	285	6.56	2.29	> 112					
O=[N+]([O-])c1ccc2nn(Cc3ccccc3)c(OCCO)c2c1	> 256		9.82	> 256			14.7	> 300	>30.5	49.8	>6
CC(=O)n1c2ccc([N+](=O)[O-])cc2c(=O)n1Cc1ccccc1	> 256		213	> 256							
NC(=O)C1Nc2ccc([N+](=O)[O-])cc2C(=O)N1Cc1ccccc1 (stereo not drawn)	> 256			> 256							
O=C(OCc1ccccc1)n1c2ccc([N+](=O)[O-])cc2c(=O)n1Cc1ccccc1	86.1	1.97	589	43.6							
C=Cn1c2ccc([N+](=O)[O-])cc2c(=O)n1Cc1ccccc1	160	58.4	258	2.75	0.47	341					
O=C(O)CCn1c2ccc([N+](=O)[O-])cc2c(=O)n1Cc1ccccc1	> 256			> 256							
COC(=O)CN1c2ccc([N+](=O)[O-])cc2C(=O)N(Cc2ccccc2)C1C(=O)OC (stereo not drawn)	205	< 0.8	58.2	> 256							
COC(=O)COc1c2cc([N+](=O)[O-])ccc2nn1Cc1ccccc1	> 256	> 1.77		145							
N#CCn1c2ccc([N+](=O)[O-])cc2c(=O)n1Cc1ccccc1	> 256	> 21.9		11.7	3.5	> 73.1					
COCCOc1c2cc([N+](=O)[O-])ccc2nn1Cc1ccccc1	> 256		107	> 256							
CCOC(=O)CCCn1c2ccc([N+](=O)[O-])cc2c(=O)n1Cc1ccccc1	78.1	7.01	192	11.1							
CN(C)C(=O)CCCn1c2ccc([N+](=O)[O-])cc2c(=O)n1Cc1ccccc1	> 256	> 66.3	48.9	3.86	0.54	> 474	< 20	> 300	>6.1		
CNC(=O)CCCn1c2ccc([N+](=O)[O-])cc2c(=O)n1Cc1ccccc1	> 256	> 19.3	182	13.3	1.5	> 171					
O=C(c1ccccc1)n1c2ccc([N+](=O)[O-])cc2c(=O)n1Cc1ccccc1	146	< 0.57	197	> 256							
